KCNQ1 pot – potentiators or activators of human KCNQ1 potassium channel; AID 2648; P51787; B-score at 10 µM; CHO-K1 KCNQ1, thallium flux FluxOR fluorescence; stronger effect = higher value; 310,000 tested, 0.35% active;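 active = fluorescence ratio B-score, a plate-corrected score, at least three library SD, with initial intensity B-score within 5 SD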
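Schedule – 37 °C overnight plating, 90-min dark dye load, 20-min compound pretreatment · System – stable KCNQ1 CHO-K1 line · Probe or stimulus – thallium- and potassium-containing depolarizing buffer · Measured by – kinetic FluxOR fluorescence, 10 s baseline plus 110 s post-stimulus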
KCNK3 block – human KCNK3 channel inhibition, primary screen. B-score at 10 µM. CHO-KCNK3 thallium flux, FluxOR fluorescence; stronger effect = lower value. 340,000 tested, 0.84% active;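 active = B-score under library mean minus 4 SD, starting fluorescence ratio at most library mean plus 5 SD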;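 also: more negative B-score means stronger inhibition of thallium flux through KCNK3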
KCNQ1 inh – blocks the human KCNQ1 potassium channel. CHO-K1 KCNQ1, FluxOR thallium flux fluorescence; stronger effect = higher value. B-score at 10 µM. 310,000 tested, 1.3% active. AID 2642;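 active = compounds whose thallium flux B-score, printed positive for inhibition, exceeds three library SD while starting fluorescence stays within three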;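 also: channel opened by potassium depolarization with thallium stimulus after 20 min compound exposure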
KCNK9 inh – inhibitors of human KCNK9 two-pore domain potassium channel | Q9NPC2 | HEK293 KCNK9, FluxOR thallium flux fluorescence; stronger effect = lower value | B-score at 10 µM | 310,000 tested, 1.2% active | AID 488922;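 active = ratio B-score over 3 SD below the library mean, with starting fluorescence within 5 SD of its mean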;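 also: negative B-score means less thallium flux so channel inhibition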
hERG rescue – hERG (human) protection from proarrhythmic block. Q12809. CHO-hERG, FluxOR thallium flux, dofetilide IC70 present. activation (rescue from dofetilide block), less the hit threshold, % at 10 µM. 310,000 tested, 0.51% active;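 active = activation above the mean of controls blocked by dofetilide plus 5 SD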;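 also: thallium influx through hERG after potassium depolarization seen as dye fluorescence rise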
* marks the source's active call; other numbers are inactive results; i = inactive; nt = not tested or not shown. Rows were chosen to be rich in hits. Some 3.1% of all compounds tested hit in one or more screens of this group.

SMILES	KCNQ1 pot	KCNK3 block	KCNQ1 inh	KCNK9 inh	hERG rescue
CCOC(=O)C1(Cc2cccc(OC)c2)CCN(C/C=C/c2ccc(OC)cc2)CC1	i	i	7*	i	-22
O=C(Nc1cscc1S(=O)(=O)c1ccc(Cl)cc1)c1ccccc1Cl	i	i	i	i	-11
NC(=O)c1ccccc1NC(=O)N1CCOCC1	9*	i	i	i	2
CC[n+]1ccccc1/C=C1\Sc2ccc(C)cc2N1C	i	i	7*	i	-33
CSc1ccccc1NC(=S)N/N=C/c1cccn1Cc1cccc(C)c1	i	i	i	-6.6*	-18
Cc1cccc(NC(=S)NCCC(c2ccccc2)c2ccccc2)c1	i	i	i	i	-18
Cc1ccc(NC(=O)C(c2ccccc2)c2ccccc2)c(O)c1	i	i	i	-7.8*	-13
CCOc1ccc(S(=O)(=O)N2CCN(Cc3ccc4c(c3)OCO4)CC2)cc1OCC	i	i	i	i	-13
CC(C)(C)C(=O)/C=c1\[nH]c(=O)/c(=C\c2ccc(F)cc2)s1	i	i	i	-8*	-11
CCCN1C(=O)/C(=C/c2ccc(C)s2)NC1=S	32*	i	i	i	32*
COc1cccc(NC(=O)c2oc3ccccc3c2NC(=O)c2ccc3c(c2)OCO3)c1	i	i	i	-7.9*	-13
COCCn1nnnc1C(c1ccc(C)cc1)N1CCN(Cc2ccc3c(c2)OCO3)CC1 (configuration not stated)	i	i	i	i	-4
CN(CC(=O)Nc1ccc(F)cc1)C(=O)c1cn(-c2ccccc2)nc1-c1cccs1	nt	i	nt	nt	nt
OC(CNCc1ccccc1F)(c1ccc(F)cc1)c1ccc(F)cc1	i	i	i	-7*	-9
C=CCn1c(-c2cc(-c3ccc(C)cc3)nc3ccccc23)n[nH]c1=S	i	i	i	i	5.8*
O=C(NCc1cccnc1)Nc1cccc(F)c1	i	i	i	-7.8*	-8
Cc1ccc(S(=O)(=O)NCC(c2ccccc2)N2CCCCC2)cc1 (configuration not stated)	i	i	i	i	-12
CCSc1nnc(NC(=O)CCc2ccc(OC)cc2)s1	i	i	i	i	-4
COC(=O)C1=C(C)NC2=C(C(=O)CCC2)C1c1ccsc1 (configuration not stated)	i	nt	i	i	0
COc1ccc(C2C(C(C)=O)=C(C)N=c3s/c(=C\c4cc(C)n(C)c4C)c(=O)n32)c(OC)c1 (configuration not stated)	i	i	9*	i	-25
COc1ccc(C2CC(c3ccc(Cl)cc3)Nc3nc(NC(=O)c4ccco4)nn32)cc1 (configuration not stated)	i	i	i	i	-8
O=C(NC(=S)Nc1cc(C(F)(F)F)ccc1Cl)c1ccccc1	i	i	i	i	4.7*
CCOc1ccc(-c2c[n+]3c(n2-c2ccccc2)CCCCC3)cc1	i	i	7*	i	-20
O=[N+]([O-])c1ccccc1/C=N\N1CCN(c2ccccc2)CC1	i	i	i	i	-14
COc1cc(OC)nc(Oc2cccc(Cl)c2C)n1	i	i	i	i	-7
SMILES	KCNQ1 pot	KCNK3 block	KCNQ1 inh	KCNK9 inh	hERG rescue
COc1ccc(C)cc1Nc1n[n+](-c2ccccc2)c(-c2ccc(OC)c(OC)c2OC)s1	i	i	11*	i	-25
COc1cccc(CNC(=O)c2ccc(CS(=O)(=O)Cc3ccccc3C)o2)c1	i	i	i	i	-12
CCCCNC(=O)CSc1nc2c(sc(=S)n2-c2cc(Cl)ccc2OC)c(=O)[nH]1	i	i	i	i	-3
CCN1CCN(CCNC(=O)c2ccc3c(c2)N(Cc2ccc(F)cc2)C(=O)/C(=C/c2ccccc2)S3)CC1	i	i	10*	i	-28
O=C(CCS(=O)(=O)c1cccc2nonc12)NCc1ccc(Cl)cc1	i	i	i	i	-12
O=C(/C=C/c1ccccc1)N1CCC(N2CCC(C(=O)N3CCOCC3)CC2)CC1	i	i	i	i	-6
Cc1ccc(O)c(NC(=S)NC(=O)c2ccccc2Cl)c1	i	i	i	i	-10
Cc1ccc(C)c(CNc2ccc(S(=O)(=O)N3CCCCC3)cc2)c1	nt	i	nt	nt	nt
Cc1ccc(-n2ncc(C(=O)Nc3cc(Cl)cc(Cl)c3)c2C2CCNCC2)cc1C	17*	i	i	i	-25
Cc1ccccc1-n1nc(C(=O)c2cccs2)cc(-c2nc3ccccc3[nH]2)c1=N	i	i	6*	i	-17
COc1ccc(N2CCN(Cc3nc(-c4ccccc4)no3)CC2)cc1	i	i	i	i	-8
c1cncc(-c2nnc(-c3ccco3)o2)c1	i	i	i	i	6.3*
Cc1ccc([N+](=O)[O-])cc1NC(=O)CN(C1CCCCC1)S(=O)(=O)c1ccc(Cl)cc1	i	i	7*	-7.7*	-8
CCC1C(=O)CC(c2ccccc2)NC1c1ccccc1 (configuration not stated)	i	i	i	-6.6*	-5
Cc1cc(C)n(C(=O)/C(C#N)=N/Nc2cc(Cl)cc(Cl)c2)n1	i	i	8*	i	-20
CCOc1ccccc1NC(=O)CSc1nnc(CNC(=O)c2cc(OC)c(OC)c(OC)c2)o1	i	i	i	i	-7
CS(=O)(=O)N1CCC(Oc2ccccc2C(=O)N2CCNC(=O)C2)CC1	i	i	i	i	-18
CCOc1cc(/C=C2\SC(=N)N(c3nonc3N)C2=O)ccc1OCC(N)=O	i	i	i	i	6.4*
Cc1ccc(S(=O)(=O)Cc2cc(F)c([N+](=O)[O-])cc2[N+](=O)[O-])cc1	i	-10*	i	i	-26
OC(CNCc1ccccc1)(c1ccc(F)cc1)c1ccc(F)cc1	i	i	i	-7.7*	-13
COc1ccc(NC(=O)CC2CCCCC2)cc1OC	i	i	i	i	5.7*
CC(NC(=O)c1ccc(Br)cc1)c1ccc2c(c1)CCCC2 (configuration not stated)	i	i	i	i	7.8*
COC(=O)c1cc(OC(=O)CCc2ccc(OC)c(OC)c2)cc(C(=O)OC)c1	i	i	i	i	-3
Cc1ccc(NC(=S)c2nc3ccccc3s2)cc1	i	i	i	i	3
O=C(Cc1ccccc1)Nc1nc(=O)c2ccccc2s1	i	i	i	i	-3
O=C(N[C@@H](Cc1ccccc1)C(=O)OCC(=O)N1CCOCC1)c1cccs1	i	i	i	i	-5
